This is a sample that favours compounds with a hit; in the whole collection about 3.5% have one here.
MrgX1 agonist: human MrgX1 receptor agonism, primary screen. B-score at 10 µM. MrgX1-HEK293 cells, Fluo-4 calcium fluorescence, agonist mode; hits give high values. Q96LB2. 0.44% of 310,000 active. AID 588627;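 active = calcium response B-score plate-corrected fluorescence ratio at least 3 library SD, with starting fluorescence B-score inside 5 SD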
Target sequence (Q96LB2 whole entry, looked up): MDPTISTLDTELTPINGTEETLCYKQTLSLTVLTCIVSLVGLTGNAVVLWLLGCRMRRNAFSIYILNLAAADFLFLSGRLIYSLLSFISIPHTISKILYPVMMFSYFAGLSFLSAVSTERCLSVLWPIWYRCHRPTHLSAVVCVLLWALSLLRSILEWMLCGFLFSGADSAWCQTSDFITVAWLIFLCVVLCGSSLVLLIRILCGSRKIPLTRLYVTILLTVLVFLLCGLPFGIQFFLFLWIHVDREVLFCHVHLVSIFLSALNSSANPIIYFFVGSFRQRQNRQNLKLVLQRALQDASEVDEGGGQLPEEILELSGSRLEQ
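times = overnight plating, then 30 min 37 °C plus 30 min room-temperature dye loading | assay system = stable human MrgX1 HEK293 cell line | input = fifteen thousand cells per well | signal = kinetic calcium dye fluorescence, Fluo-4 NW | dosing = compound delivered in addition one of three | read-out = B-scored fluorescence response ratio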
RGS4 block: human RGS4 inhibition; 0.45% of 310,000 active; HEK293 M3R/RGS4 inducible, Fluo-4 calcium flux; hits give high values; triggered by carbachol at its EC20; P49798; B-score at 10 µM;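 active = B-score, a plate-corrected calcium signal, over three deviations above library mean, with baseline fluorescence within five deviations of library mean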;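 also: RGS4 expression induced by doxycycline in cells with stable M3 receptor; B-score is computed from the integrated fluorescence ratio over baseline after carbachol; higher B-score means a larger calcium signal and so more RGS4 inhibition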
Target sequence (P49798 whole entry, looked up): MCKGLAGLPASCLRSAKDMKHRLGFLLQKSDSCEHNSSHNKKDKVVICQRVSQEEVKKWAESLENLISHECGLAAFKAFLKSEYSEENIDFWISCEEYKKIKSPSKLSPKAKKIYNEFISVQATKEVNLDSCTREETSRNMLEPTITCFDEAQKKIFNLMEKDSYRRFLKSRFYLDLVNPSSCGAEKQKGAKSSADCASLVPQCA
MrgX1 antagonist: antagonists of human MrgX1 receptor; Q96LB2; MRGX1-HEK293 calcium flux, Fluo-4, BAM8-22 antagonism; hits give low values; 1.3% of 310,000 active; B-score at 10 µM;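 active = calcium-response B-score plate-corrected more than 3 library SD below zero, starting fluorescence within 5 deviations, no agonist response on first addition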;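 also: peak minus trough fluorescence over baseline after final BAM8-22 challenge near maximal dose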
RGS4 act: RGS4 potentiation or activation | B-score at 10 µM | 0.92% of 310,000 active | AID 463111 | HEK293 M3R/inducible RGS4, carbachol calcium flux Fluo4; hits give low values;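 active = B-score of the integrated calcium signal more than 4 SD below the library mean, with starting fluorescence not abnormally high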;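 also: negative B-score means reduced calcium response which marks RGS4 activation or potentiation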
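Also added: carbachol at ECmax as muscarinic agonist stimulus; Assay system: HEK293 cells with stable M3R and inducible RGS4; Timing: overnight RGS4 induction, 30 min dye load 37 °C, 20 min compound RT; Measured by: Fluo4-AM (2 µM) calcium-flux fluorescence, kinetic read.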
MrgX1 allo act: human MrgX1 positive allosteric modulation, primary screen; B-score at 10 µM; AID 588675; MrgX1-HEK293, Fluo-4 calcium flux, FDSS; hits give high values; 0.63% of 310,000 active; Q96LB2;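 active = plate-corrected calcium response at least 3 library SD above typical, normal starting fluorescence, not activating the receptor alone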;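 also: compound read alongside a low EC10 to EC30 dose of BAM8-22 agonist; peak minus trough fluorescence over baseline measured at the second addition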
MrgX1 allo conf: confirmation of human MrgX1 receptor positive allosteric modulators; shares compounds with MrgX1 allo act; MrgX1-HEK293, Fluo-4 calcium fluorescence, FDSS; activation (ratio percentage), % at 10 µM; 13% of 1,200 active; AID 602413;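 active = ratio at least 3 SD above the weak peptide control, stable starting fluorescence, no direct agonism earlier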;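 also: compound followed by low BAM8-22 agonist challenge near EC20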
HEK293 Ca flux: MrgX1 antagonist counter-screen hit in parental HEK293 cells. shares compounds with MrgX1 antagonist. Fluo-4 calcium fluorescence, FDSS. fluorescence ratio F(max-min)/F0 at 10 µM. 2% of 4,000 active. AID 624111;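 active = duplicate-averaged calcium fluorescence ratio at least three times the standard deviation of buffer wells, a nonspecific response in parental cells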
HEK293 Ca counter: counter-screen for MrgX1 allosteric activators: effect in parental HEK293 cells. parental HEK293 calcium flux, Fluo-4 fluorescence ratio; hits give high values. 0.4% of 4,000 active. AID 624114. fluorescence ratio F(max-min)/F0 at 10 µM. shares compounds with MrgX1 antagonist;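 active = calcium fluorescence ratio, averaged over duplicates, at least 3 SD of the buffer-well ratio, meaning a nonspecific response in receptor-free cells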;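 also: untransfected parental HEK293 lacking MrgX1 used as counterscreen for MrgX1 allosteric activators; fluorescence change taken during the second addition on a kinetic imager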
HEK293 Ca cntr2: counter-screen for MrgX1 activators: effect in parental HEK293 cells; shares compounds with MrgX1 antagonist; Fluo-4 calcium fluorescence (FDSS); hits give high values; fluorescence ratio F(max-min)/F0 at 10 µM; 8.7% of 4,000 active;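 active = calcium fluorescence ratio at least three times the spread of buffer wells, meaning a non-specific response in parental cells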
Active calls of the source: *; ! = repeats disagree.

Screening O=C(Nc1ccccc1N1CCOCC1)c1ccc2ccccc2c1 returned MrgX1 agonist inactive, RGS4 block inactive, MrgX1 antagonist inactive, RGS4 act inactive, MrgX1 allo act 7.2*, MrgX1 allo conf inactive, HEK293 Ca flux inactive, HEK293 Ca counter inactive and HEK293 Ca cntr2 inactive.
For CN(CC(=O)Nc1ccc(Cl)c(Cl)c1)C(=O)CC1OC(=O)c2ccccc21 (configuration not stated) the results were MrgX1 agonist inactive, RGS4 block inactive, MrgX1 antagonist inactive, RGS4 act inactive and MrgX1 allo act inactive.
For CC(C)N(CC#CCC(O)(c1ccccc1)c1ccccc1)C(C)C the results were MrgX1 agonist inactive, RGS4 block inactive, MrgX1 antagonist inactive, RGS4 act inactive and MrgX1 allo act inactive.
`CC12CCC(=O)N1C(C(=O)Nc1nc3ccc(Cl)cc3s1)CS2` (configuration not stated) gave MrgX1 agonist inactive, RGS4 block inactive, MrgX1 antagonist inactive, RGS4 act inactive, MrgX1 allo act 16*, MrgX1 allo conf inactive, HEK293 Ca flux inactive, HEK293 Ca counter inactive and HEK293 Ca cntr2 inactive.
`Cc1ccccc1NC(=O)CSc1nnc2ccc(-c3cccnc3)nn12` gave MrgX1 agonist inactive, RGS4 block inactive, MrgX1 antagonist inactive, RGS4 act inactive and MrgX1 allo act inactive.
COc1ccc(CCn2c(=N)c(S(=O)(=O)c3ccccc3)cc3c(=O)n4ccccc4nc32)cc1 was read as MrgX1 agonist inactive, RGS4 block inactive, MrgX1 antagonist inactive, RGS4 act inactive and MrgX1 allo act inactive.
Cc1cccn2c(=O)c(C=Nc3ccc(Cl)cc3)c(NCCO)nc12 was read as MrgX1 agonist inactive, RGS4 block inactive, MrgX1 antagonist inactive, RGS4 act inactive and MrgX1 allo act inactive.
`COc1ccc(-c2nsc3c(SCc4ccccc4)ncnc23)cc1` gave MrgX1 agonist inactive, RGS4 block inactive, MrgX1 antagonist inactive, RGS4 act inactive, MrgX1 allo act 6.8*, MrgX1 allo conf inactive, HEK293 Ca flux inactive, HEK293 Ca counter inactive and HEK293 Ca cntr2 inactive.
`O=S(=O)(c1ccccc1Br)N1CCN(c2ncccn2)CC1` gave MrgX1 agonist inactive, RGS4 block inactive, MrgX1 antagonist inactive, RGS4 act inactive, MrgX1 allo act 6.7*, MrgX1 allo conf inactive, HEK293 Ca flux inactive, HEK293 Ca counter inactive and HEK293 Ca cntr2 inactive.
For COc1ccc(S(=O)(=O)NCc2ccccn2)cc1NC(=O)c1ccccc1C the results were MrgX1 agonist inactive, RGS4 block inactive, MrgX1 antagonist inactive, RGS4 act inactive and MrgX1 allo act inactive.
For CC12CCC(C(=O)Nc3nc4ccc(Br)cc4s3)(OC1=O)C2(C)C (configuration not stated) the results were MrgX1 agonist inactive, RGS4 block inactive, MrgX1 antagonist inactive, RGS4 act inactive, MrgX1 allo act 17*, MrgX1 allo conf 6.5%*, HEK293 Ca flux inactive, HEK293 Ca counter inactive and HEK293 Ca cntr2 inactive.
Screening CCS(=O)(=O)c1nn2c(N)c(/C=C3/C=CC(=O)C(OC)=C3)c(=O)nc2s1 returned MrgX1 agonist inactive, RGS4 block inactive, MrgX1 antagonist inactive, RGS4 act inactive, MrgX1 allo act 28*, MrgX1 allo conf inactive, HEK293 Ca flux inactive, HEK293 Ca counter inactive and HEK293 Ca cntr2 63*.
`O=C(CCN1C(=O)/C(=C/c2ccccc2F)SC1=S)NC1C=CS(=O)(=O)C1` (configuration not stated) gave MrgX1 agonist inactive, RGS4 block inactive, MrgX1 antagonist inactive, RGS4 act inactive and MrgX1 allo act inactive.
For Cc1cc(C)n(/N=C/c2ccccc2O)c(=O)c1 the results were MrgX1 agonist inactive, RGS4 block inactive, MrgX1 antagonist inactive, RGS4 act inactive and MrgX1 allo act inactive.
Screening O=C(c1ccc(COc2ccc3c(c2)CCC3)o1)N1CCN(c2ccccc2)CC1 returned MrgX1 agonist inactive, RGS4 block inactive, MrgX1 antagonist inactive, RGS4 act inactive, MrgX1 allo act 7.7*, MrgX1 allo conf inactive, HEK293 Ca flux inactive, HEK293 Ca counter inactive and HEK293 Ca cntr2 inactive.
O=C(Nc1nccs1)c1ccc(COc2c(F)c(F)cc(F)c2F)cc1 was read as MrgX1 agonist inactive, RGS4 block inactive, MrgX1 antagonist inactive, RGS4 act inactive and MrgX1 allo act inactive.
`O=C(COc1ccc(Cl)cc1Cl)NCCC1=CCCCC1` gave MrgX1 agonist inactive, RGS4 block inactive, MrgX1 antagonist inactive, RGS4 act inactive, MrgX1 allo act 16*, MrgX1 allo conf 5.0%*, HEK293 Ca flux inactive, HEK293 Ca counter inactive and HEK293 Ca cntr2 inactive.
Screening CCOC(=O)C1CCCN(C(=O)CCNS(=O)(=O)c2cc(Br)cnc2N)C1 (configuration not stated) returned MrgX1 agonist inactive, RGS4 block inactive, MrgX1 antagonist inactive, RGS4 act inactive and MrgX1 allo act inactive.
`Cc1ccc(S(=O)(=O)N2CCOCC2)cc1NC(=O)COC(=O)c1cc(=O)[nH]c2ccccc12` gave MrgX1 agonist inactive, RGS4 block inactive, MrgX1 antagonist inactive, RGS4 act inactive, MrgX1 allo act 9.8*, MrgX1 allo conf inactive, HEK293 Ca flux inactive, HEK293 Ca counter inactive and HEK293 Ca cntr2 inactive.
For CC(=O)c1cc(CC=C(C)C)c(O)cc1O the results were MrgX1 agonist inactive, RGS4 block inactive, MrgX1 antagonist inactive, RGS4 act inactive, MrgX1 allo act 9.9*, MrgX1 allo conf inactive, HEK293 Ca flux inactive, HEK293 Ca counter inactive and HEK293 Ca cntr2 inactive.
`COc1ccc(Cc2nnc(Nc3ccc4c(c3)OCCO4)[nH]c2=O)cc1` gave MrgX1 agonist inactive, RGS4 block inactive, MrgX1 antagonist inactive, RGS4 act inactive and MrgX1 allo act inactive.
